Source: ChEMBL document CHEMBL4346662, “Synthesis of novel 7-azaindole derivatives containing pyridin-3-ylmethyl dithiocarbamate moiety as potent PKM2 activators and PKM2 nucleus translocation inhibitors” (Eur J Med Chem, 2019)
Calls of active or inactive are those of the source. No cut-off for these calls is given here.

Columns and labels:
Pyruvate kinase PKM [1] = molecular target: T1, Pyruvate kinase PKM (Homo sapiens, UniProt P14618); experiment: Activation of human recombinant His-tagged PKM2 expressed in Escherichia coli using PEP as substrate measured at 30 sec between 3 and 6 mins in presence of […] by fluorescent pyruvate kinase-lactate dehydrogenase coupled assay; settings: read-out: AC50
Summary of the method: (§1)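 Pyruvate kinase activity read by fluorescent pyruvate kinase–lactate dehydrogenase coupled assay; AC50 and maximal activation are means of at least two determinations.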
Target sequence in this assay (P14618 whole entry): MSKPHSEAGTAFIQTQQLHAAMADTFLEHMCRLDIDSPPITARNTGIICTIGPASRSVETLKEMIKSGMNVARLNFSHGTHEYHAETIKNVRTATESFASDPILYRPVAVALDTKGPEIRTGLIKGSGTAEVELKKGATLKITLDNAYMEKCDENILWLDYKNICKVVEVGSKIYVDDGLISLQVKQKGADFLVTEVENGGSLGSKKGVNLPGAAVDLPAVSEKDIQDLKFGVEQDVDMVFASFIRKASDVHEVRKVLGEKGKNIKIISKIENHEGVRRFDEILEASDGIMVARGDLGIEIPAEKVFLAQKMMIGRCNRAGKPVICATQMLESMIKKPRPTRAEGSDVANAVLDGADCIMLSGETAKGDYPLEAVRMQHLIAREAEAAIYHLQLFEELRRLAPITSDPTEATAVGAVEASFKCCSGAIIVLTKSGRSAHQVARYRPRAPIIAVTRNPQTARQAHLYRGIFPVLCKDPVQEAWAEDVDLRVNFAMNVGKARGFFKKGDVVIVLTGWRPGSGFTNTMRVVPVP

Pyruvate kinase PKM [2] = molecular target: T1, Pyruvate kinase PKM; experiment: Activation of human recombinant His-tagged PKM2 expressed in Escherichia coli assessed as maximal activity using PEP as substrate measured at 30 sec between 3 and 6 mins in presence of […] by fluorescent pyruvate kinase-lactate dehydrogenase coupled assay relative to control; summary of the method: as §1
Target sequence in this assay (P14618 2-531 limits assumed): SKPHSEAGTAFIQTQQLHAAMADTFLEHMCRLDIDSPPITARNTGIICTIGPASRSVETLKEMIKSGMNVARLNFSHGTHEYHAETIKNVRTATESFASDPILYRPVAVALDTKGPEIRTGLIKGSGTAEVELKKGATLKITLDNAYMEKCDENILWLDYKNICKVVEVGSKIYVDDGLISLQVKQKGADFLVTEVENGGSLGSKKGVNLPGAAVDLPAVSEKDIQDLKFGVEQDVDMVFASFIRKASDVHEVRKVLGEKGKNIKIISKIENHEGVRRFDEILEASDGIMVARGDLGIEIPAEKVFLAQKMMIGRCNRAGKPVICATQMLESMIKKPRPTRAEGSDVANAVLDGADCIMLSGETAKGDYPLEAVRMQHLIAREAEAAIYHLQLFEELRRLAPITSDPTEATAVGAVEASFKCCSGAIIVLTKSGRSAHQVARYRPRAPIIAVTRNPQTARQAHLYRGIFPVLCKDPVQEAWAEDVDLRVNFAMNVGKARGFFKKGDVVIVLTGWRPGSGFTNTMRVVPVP

NCI-H1299 = experiment: Antiproliferative activity against human H1299 cells assessed as reduction in cell growth incubated for 72 hrs by CellTiter-Glo assay; format: functional, cell-based; settings: NCI-H1299, 72 h
Summary of the method: (§2)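 Cells (H1299 in RPMI 1640; HCT116 and A375 in DMEM; 10% FBS, 37 °C, 5% CO2) plated at 2000 per well, left 24 h, then exposed to ten concentrations or DMSO for 72 h. CellTiter-Glo added, 30 min at room temperature in dark, luminescence read. IC50 fitted from triplicate experiments.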

HCT-116 = experiment: Antiproliferative activity against human HCT116 cells assessed as reduction in cell growth incubated for 72 hrs by CellTiter-Glo assay; format: functional, cell-based; settings: HCT-116, 72 h; summary of the method: as §2
A-375 [3] = experiment: Antiproliferative activity against human A375 cells assessed as reduction in cell growth incubated for 72 hrs by CellTiter-Glo assay; format: functional, cell-based; settings: A-375, 72 h; summary of the method: as §2
[4] = Cytotoxicity against human HELF cells assessed as reduction in cell viability incubated for 72 hrs by CellTiter-Glo assay; format: cell-based
C2C12 = experiment: Cytotoxicity against mouse C2C12 cells assessed as reduction in cell viability incubated for 72 hrs by CellTiter-Glo assay; format: cell-based; settings: C2C12, 72 h
[5] = Cytotoxicity against mouse C2C12 cells assessed as reduction in cell viability at 20 uM incubated for 72 hrs by CellTiter-Glo assay relative to control; format: cell-based; settings: read-out: INH
[6] = molecular target: Serine/threonine-protein kinase B-raf (Homo sapiens) (UniProt P15056); experiment: Inhibition of B-raf (unknown origin) at 10 uM
Serine/threonine-protein kinase B-raf (Homo sapiens), sequence (P15056 whole entry): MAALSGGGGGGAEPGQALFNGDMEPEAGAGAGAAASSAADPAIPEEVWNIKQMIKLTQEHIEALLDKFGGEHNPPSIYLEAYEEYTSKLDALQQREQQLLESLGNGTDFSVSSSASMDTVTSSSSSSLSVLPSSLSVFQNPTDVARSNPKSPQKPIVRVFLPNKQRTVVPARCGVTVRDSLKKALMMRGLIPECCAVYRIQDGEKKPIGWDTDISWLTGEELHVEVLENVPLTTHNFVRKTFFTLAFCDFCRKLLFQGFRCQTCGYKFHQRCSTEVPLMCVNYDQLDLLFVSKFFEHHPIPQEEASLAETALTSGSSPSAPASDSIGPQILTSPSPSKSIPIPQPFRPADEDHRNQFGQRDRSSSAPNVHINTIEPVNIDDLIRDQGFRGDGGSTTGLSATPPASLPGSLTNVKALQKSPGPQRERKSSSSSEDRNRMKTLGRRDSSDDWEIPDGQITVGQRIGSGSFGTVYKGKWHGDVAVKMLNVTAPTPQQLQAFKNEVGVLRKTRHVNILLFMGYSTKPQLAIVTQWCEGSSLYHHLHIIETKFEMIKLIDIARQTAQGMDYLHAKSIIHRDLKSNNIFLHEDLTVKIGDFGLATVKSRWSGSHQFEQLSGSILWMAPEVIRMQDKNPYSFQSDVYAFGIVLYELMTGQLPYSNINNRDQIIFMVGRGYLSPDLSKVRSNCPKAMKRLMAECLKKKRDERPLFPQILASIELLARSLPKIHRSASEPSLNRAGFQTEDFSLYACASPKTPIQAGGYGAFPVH
Summary of the method: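 B-raf tested by single-point binding at 10 μM.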

A-375 [7] = experiment: Antitumor activity in human A375 cells xenografted in BALB/C mouse assessed as reduction in tumor volume at 50 mg/kg, po bid for 14 days measured on day 22; format: functional, organism-based
Summary of the method: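 Male BALB/c athymic nude mice, six weeks old, 18–20 g, inoculated subcutaneously with A375 cells (5×10^7 cells/mL in DMEM, 0.2 mL). At 100–300 mm³ (7 days), randomized, n = 6 per group, dosed orally bid for 14 days; vehicle 0.5% CMCNa. Tumor volume ((width)²×length/2) and body weight measured 2–3 times weekly; tumors excised and weighed at day 22.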

Homo sapiens = species: Homo sapiens; experiment: Inhibition of nuclear translocation of PKM2 in human A375 cells assessed as retardation of in nuclear accumulation of PKM2 at 1 to 4 uM incubated for 24 hrs by Hoechst staining-based immunofluorescent microscopic analysis; format: cell-based
Summary of the method: (§3)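 A375 cells seeded at 60% per well, grown 24 h at 37 °C, then treated with three concentrations, DMSO or NZT for 24 h (12 h in a separate run). Fixed 10 min in 3% PFA/0.1% glutaraldehyde, blocked overnight at 4 °C (3% BSA, 0.2% Triton X-100), stained with rabbit anti-PKM2 2 h, then secondary plus Hoechst 33258 1 h. Imaged on Operetta high content system; cytoplasmic fluorescence intensity quantified.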

Pyruvate kinase PKM [8] = molecular target: T1, Pyruvate kinase PKM; experiment: Inhibition of nuclear translocation of PKM2 in human A375 cells assessed as retardation of in nuclear accumulation of PKM2 at 1 to 4 uM incubated for 12 hrs by Hoechst staining-based immunofluorescent microscopic analysis; format: cell-based; summary of the method: as §3
Target sequence in this assay (P14618 2-531 limits assumed): as the sequence (P14618 2-531 limits assumed) above

A-375 [9] = experiment: Induction of apoptosis in human A375 cells assessed as apoptotic cells at 1 to 4 uM incubated for 24 hrs by AnnexinV-FITC/propidium iodide staining-based flow cytometric analysis relative to control; format: functional, cell-based
Summary of the method: (§4)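 A375 cells seeded at 6×10^5 per well, grown 24 h, then given fresh medium with compound for 24 h. Harvested by trypsinization, washed twice in ice-cold PBS, stained with Annexin V-FITC/PI and analysed by flow cytometry. Annexin V+/PI− scored early, Annexin V+/PI+ late apoptotic, double-negative live.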

A-375 [10] = experiment: Induction of autophagy in human A375 cells assessed as increase in LC3-1 to LC3-2 transition at 1 to 4 uM incubated for 24 hrs by immunoflourescence assay; format: functional, cell-based
Summary of the method: (§5)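 A375 cells seeded at 60% per well, then treated with compound or DMSO for 24 h. Fixed in 3% PFA/0.1% glutaraldehyde, blocked overnight at 4 °C, immunostained with rabbit anti-LC3B plus Hoechst 33258. High content imaging quantified cytoplasmic LC3B intensity and LC3B spot area.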

A-375 [11] = experiment: Anti-migration activity against human A375 cells assessed as inhibition of cell migration speed incubated for 24 hrs; format: functional, cell-based
Summary of the method: (§6)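 A375 cells seeded at 60% per well, grown 24 h, then given six concentrations or DMSO. Migration speed and accumulated distance tracked in real time by live-cell high content imaging (Operetta) over 24 h. Data from triplicate experiments.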

A-375 [12] = experiment: Inhibition of nuclear translocation of PKM2 in human A375 cells assessed as cell death of PKM2 at 4 uM incubated for 24 hrs by Hoechst staining-based fluorescent microscopic analysis; format: functional
A-375 [13] = experiment: Anti-migration activity against human A375 cells assessed as inhibition of cell migration distance incubated for 24 hrs; format: functional, cell-based; summary of the method: as §6
[14] = Cytotoxicity against human HELF cells assessed as reduction in cell viability at 20 uM incubated for 72 hrs by CellTiter-Glo assay relative to control; format: cell-based; settings: read-out: INH
A-375 [15] = experiment: Cytotoxicity in human A375 cells assessed as reduction in cel viability at 4 uM incubated for 24 hrs; format: functional, cell-based
A-375 [16] = experiment: Induction of autophagy in human A375 cells assessed as increase inLC3B spot area at 1 to 4 uM incubated for 24 hrs by immunoflourescence assay; format: functional, cell-based; summary of the method: as §5
A-375 [17] = experiment: Induction of apoptosis in human A375 cells assessed as viable cells level at 1 uM incubated for 24 hrs by AnnexinV-FITC/propidium iodide staining-based flow cytometric analysis (reference value: 89.51%); format: functional; summary of the method: as §4
A-375 [18] = experiment: Induction of apoptosis in human A375 cells assessed as early apoptotic cells level at 1 uM incubated for 24 hrs by AnnexinV-FITC/propidium iodide staining-based flow cytometric analysis (reference value: 2.89%); format: functional; summary of the method: as §4
A-375 [19] = experiment: Induction of apoptosis in human A375 cells assessed as late apoptotic cells level at 1 uM incubated for 24 hrs by AnnexinV-FITC/propidium iodide staining-based flow cytometric analysis (reference value: 6.64%); format: functional; summary of the method: as §4
A-375 [20] = experiment: Induction of apoptosis in human A375 cells assessed as necrotic cells level at 1 uM incubated for 24 hrs by AnnexinV-FITC/propidium iodide staining-based flow cytometric analysis (reference value: 0.96%); format: functional; summary of the method: as §4
A-375 [21] = experiment: Induction of apoptosis in human A375 cells assessed as viable cells level at 2 uM incubated for 24 hrs by AnnexinV-FITC/propidium iodide staining-based flow cytometric analysis (reference value: 89.51%); format: functional; summary of the method: as §4
A-375 [22] = experiment: Induction of apoptosis in human A375 cells assessed as early apoptotic cells level at 2 uM incubated for 24 hrs by AnnexinV-FITC/propidium iodide staining-based flow cytometric analysis (reference value: 2.89%); format: functional; summary of the method: as §4
A-375 [23] = experiment: Induction of apoptosis in human A375 cells assessed as late apoptotic cells level at 2 uM incubated for 24 hrs by AnnexinV-FITC/propidium iodide staining-based flow cytometric analysis (reference value: 6.64%); format: functional; summary of the method: as §4
A-375 [24] = experiment: Induction of apoptosis in human A375 cells assessed as necrotic cells level at 2 uM incubated for 24 hrs by AnnexinV-FITC/propidium iodide staining-based flow cytometric analysis (reference value: 0.96%); format: functional; summary of the method: as §4
A-375 [25] = experiment: Induction of apoptosis in human A375 cells assessed as viable cells level at 4 uM incubated for 24 hrs by AnnexinV-FITC/propidium iodide staining-based flow cytometric analysis (reference value: 89.51%); format: functional; summary of the method: as §4
A-375 [26] = experiment: Induction of apoptosis in human A375 cells assessed as early apoptotic cells level at 4 uM incubated for 24 hrs by AnnexinV-FITC/propidium iodide staining-based flow cytometric analysis (reference value: 2.89%); format: functional; summary of the method: as §4
A-375 [27] = experiment: Induction of apoptosis in human A375 cells assessed as late apoptotic cells level at 4 uM incubated for 24 hrs by AnnexinV-FITC/propidium iodide staining-based flow cytometric analysis (reference value: 6.64%); format: functional; summary of the method: as §4
A-375 [28] = experiment: Induction of apoptosis in human A375 cells assessed as necrotic cells level at 4 uM incubated for 24 hrs by AnnexinV-FITC/propidium iodide staining-based flow cytometric analysis (reference value: 0.96%); format: functional; summary of the method: as §4
[29] = Toxicity in BALB/C mouse xenografted with human A375 cells assessed as reduction in body weight at 50 mg/kg, po bid for 14 days measured on day 22; settings: in vivo, 336 h

Question: Which results are given for `O=C(CCSC(=S)NCc1cccnc1)c1cn(CC(F)F)c2ncccc12`?
Answer: AC50 (Pyruvate kinase PKM [1]): 2.67 µM; %max (Pyruvate kinase PKM [2]): 149%; IC50 (NCI-H1299): 2.28 µM; IC50 (HCT-116): 0.71 µM; IC50 (A-375 [3]): 0.28 µM; IC50 [4]: > 20 µM; IC50 (C2C12): > 20 µM; cytotoxicity at 72 h, 20 µM [5]: 46%; inhibition [6]: 41%; Activity (A-375 [7]): Active; inhibition (Homo sapiens): Dose-dependent effect; Activity (Pyruvate kinase PKM [8]): Active; Activity (A-375 [9]): Dose-dependent effect; Activity (A-375 [10]): Dose-dependent effect; Activity (A-375 [11]): Dose-dependent effect; inhibition (A-375 [12]): Active; Activity (A-375 [13]): Dose-dependent effect; cytotoxicity at 72 h, 20 µM [14]: 10%; Activity (A-375 [15]): Active; Activity (A-375 [16]): Dose-dependent effect; Activity (A-375 [17]): 86.39%; Activity (A-375 [18]): 3.95%; Activity (A-375 [19]): 8.09%; Activity (A-375 [20]): 1.57%; Activity (A-375 [21]): 76.9%; Activity (A-375 [22]): 14.01%; Activity (A-375 [23]): 6.98%; Activity (A-375 [24]): 2.11%; Activity (A-375 [25]): 67.24%; Activity (A-375 [26]): 18.55%; Activity (A-375 [27]): 9.76%; Activity (A-375 [28]): 4.45%; Activity [29]: Non-Toxic
